Among the data in ChEMBL document CHEMBL4325821, “Novel cell-penetrating-amyloid peptide conjugates preferentially kill cancer cells” (Medchemcomm, 2018) are Drug uptake, Activity and EC50 values, retold here.

The source made the active and inactive calls. The rule behind the calls is not given here. Starred links: 1 amine or outer side, 2 acyl side, 3 side chain; linkers in the order of their positions; H or OH if unused. Residues, ends and D or L forms follow the SMILES beside them. *: point of attachment. Piperazinyl(4-RhodamineB) = CCN(CC)c1ccc2c(-c3ccccc3C(=O)N3CCN(*)CC3)c3ccc(=[N+](CC)CC)cc-3oc2c1; Suc = O=C(CCC(=O)[*:2])[*:1]

A short description of data set [1]: Drug localization in nucleus of mouse HT22 cells assessed as punctate formation after 3 hrs by DAPI staining based fluorescence microscopic analysis. The data set is classed as ADME, subcellular. To be noted: ht-22, 3 h. In a few lines: (§1)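 Rhodamine-labelled peptide (3.5 μM) was given for 3 h at 37 °C. Cells were washed with DMEM and PBS, fixed in 4% PFA for 20 min, nuclei stained with DAPI, and imaged by epifluorescence with 40× air or 60× oil objectives.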

Data set [2] in a line: Drug localization in cytosol of mouse HT22 cells assessed as punctate formation after 3 hrs by DAPI staining based fluorescence microscopic analysis. The data set is classed as ADME, subcellular, HT-22. A digest of the protocol:
as §1

Data set [3] in a line: Drug localization in nucleus of HEK293 cells assessed as punctate formation after 3 hrs by DAPI staining based fluorescence microscopic analysis. The class given is ADME, subcellular. The conditions noted are these: human, hek293, 3 h. A digest of the protocol: as §1
A short description of data set [4]: Drug localization in cytosol of HEK293 cells assessed as punctate formation after 3 hrs by DAPI staining based fluorescence microscopic analysis. The data set is classed as ADME, subcellular. The conditions noted are these: human. A digest of the protocol:
as §1

The nature of data set [5]: Drug localization in nucleus of human HeLa cells assessed as punctate formation after 3 hrs by DAPI staining based fluorescence microscopic analysis. The class given is ADME, subcellular. A digest of the protocol:
as §1

Data set [6] can be described thus: Drug localization in cytosol of human HeLa cells assessed as punctate formation after 3 hrs by DAPI staining based fluorescence microscopic analysis. The class given is ADME, subcellular. A digest of the protocol:
as §1

Data set [7] is described as follows: Drug uptake in mouse HT22 cells at 3.5 uM up to 3 hrs by DAPI staining based fluorescence microscopic analysis. To be noted: ht-22, 3 h. The data set is classed as ADME, cell-based. In a few lines: (§2)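 HT-22 cells were incubated with 3.5 μM rhodamine-labelled peptide for 30 min, 3 h, 6 h and 24 h at 37 °C, then fixed in 4% PFA with DAPI nuclear stain. Per-cell fluorescence was taken as integrated density after background correction.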

Data set [8] in a line: Drug uptake in mouse HT22 cells at 3.5 uM after 6 to 24 hrs by DAPI staining based fluorescence microscopic analysis. The data set is classed as ADME, cell-based. To be noted: ht-22, 3.5 µM. A digest of the protocol:
as §2

The nature of data set [9]: Drug localization in late endosomes/lysosomes of mouse Rh-Dextran-labelled HT22 cells at 7.5 uM after 2.5 hrs using fluorescent-labelled peptide by confocal microscopic analysis. The data set is classed as ADME, subcellular, Late endosome/lysosome. To be noted: ht-22, 2.5 h.
A further data set concerns HeLa. Nature of the data set: Cytotoxicity against human HeLa cells after 24 hrs by MTT assay. The data set is classed as functional. In a few lines:
(§3)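 Cells grown at 37 °C with 5% CO2 and treated at about 50–70% confluence in serum-free medium for 24 h. Viability read by MTT and expressed as a percentage of untreated cells. Run in triplicate in at least three independent trials, reported as mean ± standard deviation.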
(In general: Tetrazolium assays rely on reduction of a dye to a coloured formazan, in cell work by metabolically active cells.)

For data set [10], the system named is HT-22. As to the kind of experiment: Aggregation property of the compound in mouse HT22 cells assessed as intracellular amyloid formation by thioflavin S/DAPI staining based fluorescence microscopic analysis. The data set is classed as ADME, cell-based. A digest of the protocol:
(§4)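 Cells treated with vehicle or 15 μM peptide for 1 h, fixed in 4% PFA for 20 min, stained with 0.005% (w/v) ThS in water for 10 min, washed three times with absolute ethanol, counterstained with DAPI, and imaged by epifluorescence microscopy.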

The test system of data set [11] is HT-22. As to the kind of experiment: Induction of cell death in mouse HT22 cells at 7.5 uM after 3 hrs by thioflavin S/DAPI/propidium iodide staining based fluorescence microscopic analysis. The class given is functional. In a few lines: (§5)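 Cells were given vehicle or 7.5 μM peptide for 3 h and stained live with 20 μg mL−1 propidium iodide for 10 min. They were then PBS-washed, fixed in 4% PFA, stained with 0.005% ThS for 10 min, ethanol-washed, counterstained with DAPI and imaged by fluorescence microscopy.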

The test system of another data set is MDA-MB-231. Nature of the data set: Cytotoxicity against human MDA-MB-231 cells after 24 hrs by MTT assay. The class given is functional. The conditions noted are these: for EC50: MDA-MB-231, 24 h, read-out: ED50 (the source's name). In a few lines:
(§6)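 Per well of a 48-well plate, 1.5 × 10^4 cells were seeded in medium with 10% FBS and grown for at least 24 h, then treated at about 50–60% confluence for 24 h. MTT was added for the final 3 h at 37 °C in the dark. Formazan was dissolved in DMSO and read at 595 nm, as % of untreated cells. Triplicate wells, at least three independent trials.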

The test system of the next data set is MCF-10A. As to the kind of experiment: Cytotoxicity against human MCF10A cells after 24 hrs by MTT assay. The class given is cell-based. A digest of the protocol:
as §6

In data set [12] the test system is HT-22. Nature of the data set: Cytotoxicity against mouse HT22 cells after 24 hrs in presence of lysosomal protease inhibitor bafilomycin A1 by MTT assay. The data set is classed as functional, cell-based.
Data set [13] concerns HT-22. As to the kind of experiment: Cytotoxicity against mouse HT22 cells after 24 hrs in presence of lysosomal protease inhibitor leupeptin by MTT assay. The data set is classed as functional, cell-based.
Data set [14] has as its system HT-22. Nature of the data set: Cytotoxicity against mouse HT22 cells after 24 hrs in presence of lysosomal protease inhibitor ammonium chloride by MTT assay. The class given is functional, cell-based.
For data set [15], the system named is HT-22. As to the kind of experiment: Aggregation property of the compound in mouse HT22 cells assessed as intracellular amyloid formation at 15 uM after 1 hr by thioflavin S/DAPI staining based fluorescence microscopic analysis. The class given is ADME, cell-based. The conditions noted are these: ht-22, 1 h. In a few lines:
as §4

The subject of another data set is HEK293. Nature of the data set: Cytotoxicity against HEK293 cells after 24 hrs by MTT assay. The class given is cell-based. The conditions noted are these: human, hek293, 24 h. A digest of the protocol: as §3
Data set [16] deals with HT-22. Nature of the data set: Induction of cell death in mouse HT22 cells by thioflavin S/DAPI/propidium iodide staining based fluorescence microscopic analysis. The class given is functional. A digest of the protocol:
as §5

The test system of data set [17] is HT-22. As to the kind of experiment: Induction of endosomal/lysosomal membrane permeabilization in mouse HT22 cells at 15 uM measured after 1 hr by acridine orange dye based fluorescence microscopic analysis. The data set is classed as functional.
The nature of data set [18]: Drug localization in cytosol of mouse Rh-Dextran-labelled HT22 cells at 7.5 uM after 2.5 hrs using fluorescent-labelled peptide by confocal microscopic analysis. The data set is classed as ADME, subcellular, HT-22.

Take `CC[C@H](C)[C@H](NC(=O)[C@H](CCC(N)=O)NC(=O)[C@@H](NC(=O)CCC(=O)N1CCN(C(=O)c2ccccc2-c2c3ccc(=[N+](CC)CC)cc-3oc3cc(N(CC)CC)ccc23)CC1)C(C)C)C(=O)N[C@H](C(=O)N[C@@H](Cc1ccc(O)cc1)C(=O)N[C@@H](CCCCN)C(=O)N[C@@H](CCCNC(=N)N)C(=O)N[C@@H](CCCNC(=N)N)C(=O)N[C@@H](CCCNC(=N)N)C(=O)N[C@@H](CCCNC(=N)N)C(=O)N[C@@H](CCCNC(=N)N)C(=O)N[C@@H](CCCNC(=N)N)C(=O)N[C@@H](CCCNC(=N)N)C(=O)N[C@@H](CCCNC(=N)N)C(=O)N[C@@H](CCCNC(=N)N)C(N)=O)C(C)C.[Cl-]` ({Piperazinyl(4-RhodamineB)-Suc}-VQIVYKRRRRRRRRR-NH2): the Drug uptake result in data set [1], in data set [2], in [3], in [4], in data set [5] and in data set [6] was “Active” throughout. The Drug uptake entry in [7] is given as “Active”; in data set [8] it was “Not Active”; in [9], “Active”.

On to Ac-LAVLFL-NH2, for which the outcome in the data set on HeLa was Active.

On to Ac-LAVLFLRRRRRRRRR-NH2, for which the EC50 with HeLa (read-out: ED50 (the source's name)) was 3 µM; with MDA-MB-231, 20 µM. Further, the figures for the Activity entry in the data set with HT-22 [10] and in the data set with MCF-10A were “Active” and “Non-Toxic”, respectively. For the same compound, the outcome in the data set with HT-22 [11], in the data set on HT-22 [12], in the data set on HT-22 [13] and in the data set on HT-22 [14] was Active.

For the compound Ac-VQIVKKRRRRRRRRR-NH2, in the data set with HeLa, the result was Active. Also, the Activity entry in the data set with HT-22 [15] is “Not Active”.

For Ac-VQIVYK-NH2, the outcome in the data set on HeLa was Active. Besides, the Activity entry is “Not Active” in the data set on HT-22 [15] and “Non-Toxic” in the data set with MCF-10A. Besides, the outcome in the data set with MDA-MB-231 was inactive.

Take Ac-VQIVYKRRRRRRRRR-NH2: the Activity entry in the data set on HEK293 is on record as “Non-Toxic”; in the data set with HT-22 [15], “Active”; in the data set on MCF-10A it was “Non-Toxic”. Moreover, the outcome with HeLa, in the data set on HT-22 [16] and in the data set with HT-22 [17] was Active. Besides, in the data set with MDA-MB-231, the EC50 came to 5 µM. Besides, the result in the data set with HT-22 [12], in the data set with HT-22 [13] and with HT-22 [14] was inactive. The Drug uptake entry in data set [18] is listed as “Active”.
